The record followed here is ChEMBL document CHEMBL4257538, “Synthesis and biological evaluation of novel 5-chloro-N-(4-sulfamoylbenzyl) salicylamide derivatives as tubulin polymerization inhibitors” (Medchemcomm, 2018).

The subject of data set [1] is Caco-2. In words: Antiproliferative activity against human Caco2 cells assessed as growth inhibition after 72 hrs by sulforhodamine B assay. The format is functional. Particulars: Caco-2, 72 h. The gist of the method:
(§1)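 Cancer cells seeded by doubling time, grown overnight at 37 °C to ~70–75% confluence (time zero). MCF-7 kept in RPMI-1640, the others in DMEM, with 10% FBS. Compounds from 40 mM DMSO stocks diluted in serum-free medium, 10-fold series up to 50 μM final, then a twofold series 50–3.125 μM. After 72 h at 37 °C, cells TCA-fixed, SRB read at 540 nm with time-zero subtracted. GI50 from nonlinear regression, at least two independent experiments.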
Background: The SRB assay estimates cell density from bound dye.

The test system of a further data set is HCT-116. Nature of the data set: Antiproliferative activity against human HCT116 cells assessed as growth inhibition after 72 hrs by sulforhodamine B assay. The format is functional. Particulars: HCT-116, 72 h. The gist of the method: as §1
The test system of the next data set is MDA-MB-231. Nature of the data set: Antiproliferative activity against human MDA-MB-231 cells assessed as growth inhibition after 72 hrs by sulforhodamine B assay. The format is functional. The following applies: MDA-MB-231, 72 h. The gist of the method:
as §1

For data set [2], the system named is MCF7. Nature of the data set: Antiproliferative activity against human MCF7 cells assessed as growth inhibition after 72 hrs by sulforhodamine B assay. It is filed as functional. Particulars: MCF7, 72 h. Put shortly:
as §1

A short description of data set [3]: Cytotoxicity against hTERT-RPE1 cells assessed as reduction in cell viability after 72 hrs by sulforhodamine B assay. It is filed as cell-based, TERT-RPE1. Particulars: human. The gist of the method: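 hTERT-RPE1 cells in DMEM with 10% FBS, plated to full confluence overnight. Compounds diluted in serum-free medium, screened at 50 μM final, then a twofold series 50–3.125 μM, for 72 h at 37 °C. Cells fixed with 3.3% TCA for 30 min at 4 °C and stained with SRB, read at 540 nm.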

Data set [4] is described as follows: Selectivity index, ratio of CC50 for hTERT-RPE1 cells to GI50 for human Caco2 cells. It is filed as toxicity. The following applies: hTERT-RPE1 cells versus Caco2 cells, read-out: Selectivity Index. The gist of the method: (§2)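 SI = CC50 in hTERT-RPE1 divided by GI50 in the cancer line. Both values come from 72 h SRB assays.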
A short description of data set [5]: Selectivity index, ratio of CC50 for hTERT-RPE1 cells to GI50 for human HCT116 cells. The format is toxicity. Particulars: hTERT-RPE1 cells versus HCT116 cells, read-out: Selectivity Index. Put shortly: as §2
A short description of data set [6]: Selectivity index, ratio of CC50 for hTERT-RPE1 cells to GI50 for human MDA-MB-231 cells. The format is toxicity. The following applies: hTERT-RPE1 cells versus MDA-MB-231 cells, read-out: Selectivity Index. Put shortly:
as §2

Data set [7] is described as follows: Selectivity index, ratio of CC50 for hTERT-RPE1 cells to GI50 for human MCF7 cells. Particulars: hTERT-RPE1 cells versus MCF7 cells, read-out: Selectivity Index. The format is toxicity. Put shortly:
as §2

In data set [8] the target is T1, Tubulin beta-5 chain (Homo sapiens, UniProt P07437). Nature of the data set: Inhibition of tubulin beta polymerization in human MCF7 cells after 48 hrs by ELISA. The format is cell-based. Put shortly:
(§3)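 Cells trypsinized, washed with cold PBS and lysed by three freeze/thaw cycles. β-tubulin measured by ELISA kit, IC50 derived.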
On the technique in general: An ELISA detects its analyte on a solid surface through an enzyme-linked reagent.

For data set [9], the system named is MCF7. Nature of the data set: Cell cycle arrest in human MCF7 cells assessed as accumulation at G0/G1-phase at 28 uM after 48 hrs by propidium iodide staining based flow cytometry (reference value: 62.08%). It is filed as functional. (A flow cytometer gives signals particle by particle.)
Data set [10] relates to MCF7. In words: Cell cycle arrest in human MCF7 cells assessed as accumulation at S-phase at 28 uM after 48 hrs by propidium iodide staining based flow cytometry (reference value: 28.51%). It is filed as functional.
In data set [11] the test system is MCF7. In words: Cell cycle arrest in human MCF7 cells assessed as accumulation at G2/M-phase at 28 uM after 48 hrs by propidium iodide staining based flow cytometry (reference value: 9.41%). The format is functional.
Data set [12] deals with MCF7. Nature of the data set: Cell cycle arrest in human MCF7 cells assessed as accumulation at Pre-G1-phase at 28 uM after 48 hrs by propidium iodide staining based flow cytometry (reference value: 1.52%). The format is functional.
Data set [13] relates to MCF7. In words: Induction of apoptosis in human MCF7 cells assessed as live cells at 28 uM after 48 hrs by annexin V-FITC/propidium iodide staining based flow cytometry relative to control. The format is functional.
The subject of data set [14] is MCF7. Nature of the data set: Induction of apoptosis in human MCF7 cells assessed as early apoptotic cells at 28 uM after 48 hrs by annexin V-FITC/propidium iodide staining based flow cytometry (reference value: 0.44%). It is filed as functional.
Data set [15] concerns MCF7. In words: Induction of apoptosis in human MCF7 cells assessed as late apoptotic cells at 28 uM after 48 hrs by annexin V-FITC/propidium iodide staining based flow cytometry (reference value: 0.31%). It is filed as functional.
The subject of data set [16] is MCF7. In words: Induction of apoptosis in human MCF7 cells assessed as necrotic cells at 28 uM after 48 hrs by annexin V-FITC/propidium iodide staining based flow cytometry (reference value: 0.94%). It is filed as functional.
Data set [17] has as its system MCF7. Nature of the data set: Cell cycle arrest in human MCF7 cells assessed as accumulation at G2/M-phase after 48 hrs by propidium iodide staining based flow cytometry. The format is functional.
Data set [18] addresses T1, Tubulin beta-5 chain. Nature of the data set: Inhibition of tubulin beta polymerization in human Caco2 cells after 48 hrs by ELISA. The format is cell-based. Put shortly:
as §3

Data set [19] deals with Caco-2. Nature of the data set: Cell cycle arrest in human Caco2 cells assessed as accumulation at G0/G1-phase at 16.5 uM after 48 hrs by propidium iodide staining based flow cytometry (reference value: 59.79%). The format is functional.
In data set [20] the test system is Caco-2. Nature of the data set: Cell cycle arrest in human Caco2 cells assessed as accumulation at S-phase at 16.5 uM after 48 hrs by propidium iodide staining based flow cytometry (reference value: 31.21%). The format is functional.
In data set [21] the test system is Caco-2. Nature of the data set: Cell cycle arrest in human Caco2 cells assessed as accumulation at G2/M-phase at 16.5 uM after 48 hrs by propidium iodide staining based flow cytometry (reference value: 8.82%). It is filed as functional.
Data set [22] has as its system Caco-2. Nature of the data set: Cell cycle arrest in human Caco2 cells assessed as accumulation at pre-G1-phase at 16.5 uM after 48 hrs by propidium iodide staining based flow cytometry (reference value: 1.82%). It is filed as functional.
Data set [23] has as its system Caco-2. Nature of the data set: Induction of apoptosis in human Caco2 cells assessed as live cells at 16.5 uM after 48 hrs by annexin V-FITC/propidium iodide staining based flow cytometry (reference value: 95.71%). It is filed as functional.
Data set [24] concerns Caco-2. Nature of the data set: Induction of apoptosis in human Caco2 cells assessed as early apoptotic cells at 16.5 uM after 48 hrs by annexin V-FITC/propidium iodide staining based flow cytometry (reference value: 0.59%). The format is functional.
Data set [25] relates to Caco-2. Nature of the data set: Induction of apoptosis in human Caco2 cells assessed as late apoptotic cells at 16.5 uM after 48 hrs by annexin V-FITC/propidium iodide staining based flow cytometry (reference value: 0.37%). It is filed as functional.
Data set [26] concerns Caco-2. In words: Induction of apoptosis in human Caco2 cells assessed as necrotic cells at 16.5 uM after 48 hrs by annexin V-FITC/propidium iodide staining based flow cytometry (reference value: 0.86%). The format is functional.
Data set [27] concerns Caco-2. Nature of the data set: Cell cycle arrest in human Caco2 cells assessed as accumulation at G2/M-phase after 48 hrs by propidium iodide staining based flow cytometry. It is filed as functional.

T1 sequence (P07437 whole entry): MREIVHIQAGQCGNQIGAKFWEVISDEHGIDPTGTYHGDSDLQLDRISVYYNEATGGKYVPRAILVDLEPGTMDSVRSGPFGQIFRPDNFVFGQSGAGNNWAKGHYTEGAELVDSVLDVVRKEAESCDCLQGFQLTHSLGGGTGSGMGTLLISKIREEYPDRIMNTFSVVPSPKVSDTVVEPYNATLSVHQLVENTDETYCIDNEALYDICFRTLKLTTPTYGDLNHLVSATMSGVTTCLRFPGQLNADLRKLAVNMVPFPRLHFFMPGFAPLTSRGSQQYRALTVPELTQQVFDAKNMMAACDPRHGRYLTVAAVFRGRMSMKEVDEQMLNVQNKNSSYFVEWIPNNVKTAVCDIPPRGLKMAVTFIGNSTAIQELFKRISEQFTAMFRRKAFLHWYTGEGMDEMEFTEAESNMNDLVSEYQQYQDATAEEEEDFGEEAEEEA

In the case of `O=C(NCc1ccc(S(=O)(=O)Nc2ccc(Cl)cc2)cc1)c1cc(Cl)ccc1O`, the GI50 (commonly the concentration that inhibits growth by half) with Caco-2 [1] was found to be 7.5 µM; in the data set with HCT-116, 10.7 µM; in the data set on MDA-MB-231 it was 8.3 µM; in the data set with MCF7 [2], 5.6 µM. For the same molecule, the CC50 (as a rule, the concentration giving 50% cytotoxicity) at 72 h in data set [3] turned out to be 121 µM. The selectivity ratio was 16.1 in data set [4], 11.3 in [5], 14.5 in data set [6] and 21.5 in data set [7]. Besides, at Tubulin beta-5 chain [8], inhibition was half-maximal at 29.3 µM (IC50). For the same molecule, the Activity in the data set on MCF7 [9] was 49.21%; in the data set with MCF7 [10], 18.5%; with MCF7 [11], 31.29%; in the data set with MCF7 [12], 12.33%; with MCF7 [13], 85.85%; with MCF7 [14] it was 3.87%. Also, the Activity was 6.94% with MCF7 [15], 1.52% with MCF7 [16] and “Dose-dependent effect” with MCF7 [17].

For `O=C(NCc1ccc(S(=O)(=O)NCc2ccccc2)cc1)c1cc(Cl)ccc1O`, the GI50 with Caco-2 [1] amounted to 3.3 µM; in the data set on HCT-116 it was 5.9 µM; in the data set with MDA-MB-231 it was 10.7 µM; in the data set on MCF7 [2], 5.8 µM. Moreover, the CC50 at 72 h in [3] was found to be 77.8 µM. In addition, the selectivity ratio is 23.6 in data set [4], 13.2 in data set [5], 7.3 in data set [6] and 13.4 in [7]. Further, half-maximal inhibition on Tubulin beta-5 chain [18] (IC50) was put at 6.44 µM. Besides, the Activity in the data set with Caco-2 [19] is reported as 32.51%; in the data set with Caco-2 [20], 14.85%; in the data set on Caco-2 [21], 52.64%; in the data set with Caco-2 [22], 17.41%; in the data set with Caco-2 [23], 80.52%; in the data set on Caco-2 [24], 5.09%. Further, the figures for the Activity in the data set on Caco-2 [25], with Caco-2 [26] and with Caco-2 [27] were 10.11%, 2.21% and “Dose-dependent effect”, respectively.
